In ChEMBL document CHEMBL1149289, “Synthesis and antibacterial activity of new poly-S-lysine-porphyrin conjugates” (J Med Chem, 2004) one finds Drug uptake data, which are given here for one molecule.

Holding throughout (format): ADME, organism-based
Holding throughout (details): in vivo

For data set [1], the system named is Staphylococcus aureus. Briefly: Drug uptake per mg of protein in Staphylococcus aureus ATCC 25923 at 0.1 uM after 10 mins. In a few lines:
(§1)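 Washed stationary-phase bacteria in PBS (10^8 to 10^9 cells/mL; OD650 ca. 0.7) incubated 10 min in the dark at room temperature with photosensitizer. Cells were then centrifuged, supernatant removed, and pellet digested in 2% aqueous SDS. Porphyrin measured by spectrofluorimetry, cell protein by modified Lowry with BSA standard; uptake expressed as nmol photosensitizer per mg cell protein.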

Data set [2] concerns Staphylococcus aureus. Description: Drug uptake per mg of protein in methicillin-resistant Staphylococcus aureus 110 at 0.1 uM after 10 mins. In a few lines: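 Bacterial suspensions (10^8 to 10^9 cells/mL in PBS) were incubated with porphyrin for 10 min in the dark at room temperature, then centrifuged. The pellet was digested in 2% aqueous SDS. Porphyrin was quantified by spectrofluorimetry and cell protein by modified Lowry assay (BSA standard). Uptake is given as nmol per mg cell protein.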

The next data set relates to Escherichia coli. Briefly: Drug uptake per mg of protein in Escherichia coli O4 at 0.1 uM after 10 mins. The procedure, abridged:
as §1

With `O=C(O)c1ccc(-c2c3nc(c(-c4ccncc4)c4ccc([nH]4)c(-c4ccncc4)c4nc(c(-c5ccncc5)c5ccc2[nH]5)C=C4)C=C3)cc1` [PORPHIRIN], the results for the Drug uptake with Staphylococcus aureus [1], in the data set on Staphylococcus aureus [2] and in the data set with Escherichia coli were 1.54 nmol/mg, 1.5 nmol/mg and 1.2 nmol/mg, respectively.
